Laboratory results taken from ChEMBL document CHEMBL3853263, “Effect of intercalator and Lewis acid-base branched peptide complex formation: boosting affinity towards HIV-1 RRE RNA” (Medchemcomm, 2016).
Activity calls are given as the source filed them. The rule behind the calls is not given here. Numbered stars: 1 amine (or outer) side, 2 acyl side, 3 side chain; on linkers, the order of the positions; unused ones are H or OH. Side chains are listed from the residue outwards. Peptide text beside a SMILES is read from it. * marks the point of attachment. X2 = NCCCC[C@H](NC(=O)[C@@H](N)CCCCN)C(=O)N[C@@H](CCCCNC(=O)c1ccc(B(O)O)cc1)C(=O)*; X1 = NCCCC[C@H](N)C(=O)N[C@@H](CCCCNc1c2ccccc2nc2ccccc12)C(=O)*; X3 = NCCCC[C@H](N)C(=O)N[C@@H](CCCCNC(=O)c1ccc(B(O)O)cc1)C(=O)*; Benzoyl(4-B(OH)2) = O=C(c1ccc(B(O)O)cc1)*; Acridin9yl = c1ccc2c(*)c3ccccc3nc2c1; εLys = N[C@@H](CCCCN[*:1])C(=O)[*:2]

Legend:
[1] = tested on: Human immunodeficiency virus 1; assay: (§1) Antiviral activity against HIV1 NL4-3 infected in human U87 cells transfected with CD4/CXCR4 assessed as inhibition of viral replication at 100 uM preincubated for 1 hr followed by viral infection for 24 hrs and subsequent compound wash out and addition of additional compound measured at 72 hrs post infection by p24 assay; assay type: functional, cell-based; details: U-87MG ATCC
Summary of the method: (§2)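 U87-CD4/CXCR4 cells are seeded at 1 x 10⁴/well and left to adhere overnight. Compounds come from 1 mM stocks in water, diluted in RPMI. Cells are pretreated for 1 h, then infected with NL4-3 (CXCR4-tropic) at MOI 0.01 for 24 h. Cells are PBS-washed and given fresh medium with more compound. p24 is quantified in supernatant at 72 h post-infection.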

[2] = Cytotoxicity against human U87 cells transfected with CD4/CXCR4 assessed as decrease in cell viability up to 100 uM after 24 hrs by MTT assay; assay type: toxicity, cell-based; details: u-87mg atcc
Summary of the method: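 U87 CXCR4 cells are seeded at 1 x 10⁴/well and incubated overnight at 37 °C in 5% CO₂. They are treated with 100, 50 or 10 µM (final) compound for 24 h. Tetrazolium dye is added for 4 h, then solubilization/stop solution for 1 h. A570 is read and normalized to untreated cells set at 1.0.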

[3] = Binding affinity to HIV1 wild type [32P]-labeled RRE-2B RNA after 4 hrs by electrophoretic mobility shift assay; parameters: species or system Human immunodeficiency virus 1
Summary of the method: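 5'-³²P RRE-IIB (4 nM in 2x phosphate buffer, pH 7.0) is refolded at 95 °C for 3 min, then rt for 20 min. It is mixed 1:1 with peptide in water (final 0.001–10 µM) for 4 h at rt. Complexes are resolved by 10% native PAGE at 4 °C. Kd is the 50%-binding concentration from a sigmoidal fit of % RNA bound vs log[peptide]. Triplicates.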

[4] = Cytotoxicity against HIV1 NL4-3 infected human U87 cells transfected with CD4/CXCR4 assessed as decrease in cell viability at 20 to 80 uM after 72 hrs by MTT assay; assay type: toxicity, cell-based; details: u-87mg atcc
[5] = tested on: Human immunodeficiency virus 1; assay: as §1, with “10” for “100”, “assay relative to control” for “assay”; assay type: functional, U-87MG ATCC; details: Human immunodeficiency virus 1, NL4-3, U-87 MG; summary of the method: as §2
[6] = tested on: Human immunodeficiency virus 1; assay: as §1, with “replication” for “replication at 100 uM”; assay type: functional, cell-based, U-87MG ATCC; details: for IC50: Human immunodeficiency virus 1, NL4-3, U-87 MG; for inhibition: U-87MG ATCC; summary of the method: as §2
[7] = tested on: Human immunodeficiency virus 1; assay: as §1, with “40” for “100”, “assay relative to control” for “assay”; assay type: functional, U-87MG ATCC; details: Human immunodeficiency virus 1, NL4-3, U-87 MG; summary of the method: as §2
[8] = tested on: Human immunodeficiency virus 1; assay: Binding affinity to HIV1 wild type [32P]-labeled RRE-2B RNA assessed as protection of RNA from RNase T1-induced cleavage by footprinting method
Summary of the method: (§3)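 5'-³²P RRE-IIB (10 nM) plus unlabeled RRE-IIB (200 nM) is heated to 95 °C for 3 min and snap-cooled. It is incubated with peptide on ice for 4 h in 10 mM Tris pH 7, 100 mM KCl, 10 mM MgCl₂. Digestion is on ice for 1 h, with RNase T1 at 1 U or RNase A at 20 ng. Cleavage is stopped by precipitation, run on 12% PAGE with 7.5 M urea, and read by autoradiography.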

[9] = tested on: Human immunodeficiency virus 1; assay: Binding affinity to HIV1 wild type 2-aminopurine-labeled RRE-2B RNA assessed as 1:1 binding stoichiometry between compound and RNA at 0.25 to 4 molar ratio of compound/RNA by Job plot method
[10] = tested on: Human immunodeficiency virus 1; assay: Binding affinity to HIV1 wild type [32P]-labeled RRE-2B RNA assessed as protection of RNA from RNase A-induced cleavage at 0.2 to 20 uM by footprinting method; summary of the method: as §3

Kd [3]	SMILES	inhibition [1]	Activity [2]	Activity [4]	also measured
280 nM	CC(C)C[C@H](NC(=O)[C@H](CCCCNC(=O)[C@H](CCCCN)NC(=O)[C@H](CCCCN)NC(=O)[C@@H](N)CCCCN)NC(=O)[C@H](CCCCN)NC(=O)[C@H](CCCCN)NC(=O)[C@@H](N)CCCCN)C(=O)N[C@@H](CCCCNC(=O)c1ccc(B(O)O)cc1)C(=O)N[C@@H](CCCCNC(=O)c1ccc(B(O)O)cc1)C(=O)N[C@@H](Cc1ccc(O)cc1)C(N)=O (H-KKKK([Lys-Lys-Lys])LK(Benzoyl(4-B(OH)2))K(Benzoyl(4-B(OH)2))Y-NH2)	Active	Non-Toxic	Non-Toxic	–
20 nM	CC(C)C[C@H](NC(=O)[C@H](CCCCN)NC(=O)[C@H](CCCCNC(=O)[C@H](CCCCN)NC(=O)[C@H](CCCCN)NC(=O)[C@@H](N)CCCCN)NC(=O)[C@H](CCCCN)NC(=O)[C@H](CCCCN)NC(=O)[C@@H](N)CCCCN)C(=O)N[C@@H](CCCCNc1c2ccccc2nc2ccccc12)C(=O)N[C@@H](Cc1ccc(O)cc1)C(N)=O (H-KKKK([Lys-Lys-Lys])KLK(Acridin9yl)Y-NH2)	Active	Non-Toxic	Non-Toxic	–
330 nM	CC(C)C[C@H](NC(=O)[C@H](CCCCN)NC(=O)[C@@H](N)CCCCN)C(=O)NCCCC[C@H](NC(=O)[C@H](CC(C)C)NC(=O)[C@H](CCCCN)NC(=O)[C@@H](N)CCCCN)C(=O)N[C@@H](CC(C)C)C(=O)N[C@@H](CCCCN)C(=O)N[C@@H](CCCCNC(=O)c1ccc(B(O)O)cc1)C(=O)N[C@@H](Cc1ccc(O)cc1)C(N)=O (H-KKLK([Leu-Lys-Lys])LKK(Benzoyl(4-B(OH)2))Y-NH2)	–	Non-Toxic	–	–
130 nM	CC(C)C[C@H](NC(=O)[C@H](CCCCNC(=O)c1ccc(B(O)O)cc1)NC(=O)[C@H](CC(C)C)NC(=O)[C@H](CCCCNC(=O)[C@H](CCCCN)NC(=O)[C@H](CCCCN)NC(=O)[C@@H](N)CCCCN)NC(=O)[C@H](CCCCN)NC(=O)[C@H](CCCCN)NC(=O)[C@@H](N)CCCCN)C(=O)N[C@@H](Cc1ccc(O)cc1)C(N)=O (H-KKKK([Lys-Lys-Lys])LK(Benzoyl(4-B(OH)2))LY-NH2)	–	Non-Toxic	–	–
1430 nM	CC(C)C[C@H](NC(=O)[C@@H](N)CCCCN)C(=O)N[C@@H](CCCCN)C(=O)NCCCC[C@H](NC(=O)[C@H](CCCCN)NC(=O)[C@H](CC(C)C)NC(=O)[C@@H](N)CCCCN)C(=O)N[C@@H](CCCCN)C(=O)N[C@@H](CCCCN)C(=O)N[C@@H](CCCCNC(=O)c1ccc(B(O)O)cc1)C(=O)N[C@@H](Cc1ccc(O)cc1)C(N)=O (H-KLKK([Lys-Leu-Lys])KKK(Benzoyl(4-B(OH)2))Y-NH2)	–	Non-Toxic	–	inhibition at 10 µM [5]: 40%
70 nM	CC(C)C[C@H](NC(=O)[C@H](CCCCN)NC(=O)[C@H](CCCCNC(=O)[C@H](CCCCN)NC(=O)[C@H](CCCCNc1c2ccccc2nc2ccccc12)NC(=O)[C@@H](N)CCCCN)NC(=O)[C@H](CCCCN)NC(=O)[C@H](CCCCNc1c2ccccc2nc2ccccc12)NC(=O)[C@@H](N)CCCCN)C(=O)N[C@@H](CCCCNC(=O)c1ccc(B(O)O)cc1)C(=O)N[C@@H](Cc1ccc(O)cc1)C(N)=O (H-KK(Acridin9yl)KK([Lys-X1])KLK(Benzoyl(4-B(OH)2))Y-NH2)	Active	Dose-dependent effect	Non-Toxic	inhibition at 10 µM [5]: 60%; IC50 [6]: 7300 nM; inhibition [6]: Dose-dependent effect; inhibition at 40 µM [7]: 90%
120 nM	CC(C)C[C@H](NC(=O)[C@H](CCCCN)NC(=O)[C@H](CCCCNC(=O)[C@H](CCCCNC(=O)c1ccc(B(O)O)cc1)NC(=O)[C@H](CCCCN)NC(=O)[C@@H](N)CCCCN)NC(=O)[C@H](CCCCNC(=O)c1ccc(B(O)O)cc1)NC(=O)[C@H](CCCCN)NC(=O)[C@@H](N)CCCCN)C(=O)N[C@@H](CCCCNC(=O)c1ccc(B(O)O)cc1)C(=O)N[C@@H](Cc1ccc(O)cc1)C(N)=O (H-KKK(Benzoyl(4-B(OH)2))K(X2)KLK(Benzoyl(4-B(OH)2))Y-NH2)	–	Non-Toxic	–	–
660 nM	CC(C)C[C@H](NC(=O)[C@H](CC(C)C)NC(=O)[C@H](CCCCNC(=O)[C@H](CCCCN)NC(=O)[C@H](CCCCNC(=O)c1ccc(B(O)O)cc1)NC(=O)[C@@H](N)CCCCN)NC(=O)[C@H](CCCCN)NC(=O)[C@H](CCCCNC(=O)c1ccc(B(O)O)cc1)NC(=O)[C@@H](N)CCCCN)C(=O)N[C@@H](CCCCN)C(=O)N[C@@H](Cc1ccc(O)cc1)C(N)=O (H-KK(Benzoyl(4-B(OH)2))KK([Lys-X3])LLKY-NH2)	–	Non-Toxic	–	–
60 nM	CC(C)C[C@H](NC(=O)[C@H](CCCCN)NC(=O)[C@H](CCCCNC(=O)[C@H](CCCCN)NC(=O)[C@H](CCCCN)NC(=O)[C@@H](N)CCCCNc1c2ccccc2nc2ccccc12)NC(=O)[C@H](CCCCN)NC(=O)[C@H](CCCCN)NC(=O)[C@@H](N)CCCCNc1c2ccccc2nc2ccccc12)C(=O)N[C@@H](CCCCNC(=O)c1ccc(B(O)O)cc1)C(=O)N[C@@H](Cc1ccc(O)cc1)C(N)=O (H-K(Acridin9yl)KKK([Lys-Lys-εLys-Acridin9yl])KLK(Benzoyl(4-B(OH)2))Y-NH2)	Active	Non-Toxic	Non-Toxic	Activity [8]: Dose-dependent effect; IC50 [6]: 10100 nM; inhibition [6]: Dose-dependent effect; inhibition at 40 µM [7]: 90%; Activity [9]: Active; Activity [10]: Active
140 nM	CC(C)C[C@H](NC(=O)[C@H](CCCCNc1c2ccccc2nc2ccccc12)NC(=O)[C@H](CCCCNC(=O)[C@H](CCCCN)NC(=O)[C@H](CCCCN)NC(=O)[C@@H](N)CCCCN)NC(=O)[C@H](CCCCN)NC(=O)[C@H](CCCCN)NC(=O)[C@@H](N)CCCCN)C(=O)N[C@@H](CCCCN)C(=O)N[C@@H](Cc1ccc(O)cc1)C(N)=O (H-KKKK([Lys-Lys-Lys])K(Acridin9yl)LKY-NH2)	Active	Non-Toxic	–	–
210 nM	CC(C)C[C@H](NC(=O)[C@@H](N)CC(C)C)C(=O)N[C@@H](CCCCN)C(=O)NCCCC[C@H](NC(=O)[C@H](CCCCN)NC(=O)[C@H](CC(C)C)NC(=O)[C@@H](N)CC(C)C)C(=O)N[C@@H](CCCCN)C(=O)N[C@@H](CCCCNC(=O)c1ccc(B(O)O)cc1)C(=O)N[C@@H](CCCCN)C(=O)N[C@@H](Cc1ccc(O)cc1)C(N)=O (H-LLKK([Lys-Leu-Leu])KK(Benzoyl(4-B(OH)2))KY-NH2)	–	Non-Toxic	–	–
300 nM	CC(C)C[C@H](NC(=O)[C@H](CCCCNC(=O)[C@H](CCCCN)NC(=O)[C@H](CC(C)C)NC(=O)[C@@H](N)CCCCN)NC(=O)[C@H](CCCCN)NC(=O)[C@H](CC(C)C)NC(=O)[C@@H](N)CCCCN)C(=O)N[C@@H](CCCCN)C(=O)N[C@@H](CCCCNC(=O)c1ccc(B(O)O)cc1)C(=O)N[C@@H](Cc1ccc(O)cc1)C(N)=O (H-KLKK([Lys-Leu-Lys])LKK(Benzoyl(4-B(OH)2))Y-NH2)	–	Non-Toxic	–	–
–	NCCCC[C@H](NC(=O)[C@H](CCCCN)NC(=O)[C@@H](N)CCCCN)C(=O)NCCCC[C@H](NC(=O)[C@H](CCCCN)NC(=O)[C@H](CCCCN)NC(=O)[C@@H](N)CCCCN)C(=O)N[C@@H](CCCCNc1c2ccccc2nc2ccccc12)C(=O)N[C@@H](CCCCNc1c2ccccc2nc2ccccc12)C(=O)N[C@@H](CCCCN)C(=O)N[C@@H](Cc1ccc(O)cc1)C(N)=O (H-KKKK([Lys-Lys-Lys])K(Acridin9yl)K(Acridin9yl)KY-NH2)	Active	Non-Toxic	Non-Toxic	inhibition [6]: Dose-dependent effect; inhibition at 40 µM [7]: 90%
170 nM	CC(C)C[C@H](NC(=O)[C@H](CCCCN)NC(=O)[C@@H](N)CCCCN)C(=O)NCCCC[C@H](NC(=O)[C@H](CC(C)C)NC(=O)[C@H](CCCCN)NC(=O)[C@@H](N)CCCCN)C(=O)N[C@@H](CCCCN)C(=O)N[C@@H](CCCCNC(=O)c1ccc(B(O)O)cc1)C(=O)N[C@@H](CCCCNC(=O)c1ccc(B(O)O)cc1)C(=O)N[C@@H](Cc1ccc(O)cc1)C(N)=O (H-KKLK([Leu-Lys-Lys])KK(Benzoyl(4-B(OH)2))K(Benzoyl(4-B(OH)2))Y-NH2)	–	Non-Toxic	–	–
